“And” between values parts separate entries of the source, which are not always exact repeats. Equal values may be shown once. Results filed as inconclusive are left out. The source made the active and inactive calls.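 How the source made its calls: active means compounds lowering the viability signal in every test, with half-maximal concentration at most ten times the top dose; inconclusive means mixed test calls, a flat partial drop, or a poor fit; inactive means all tests inactive.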
What was measured:
[1] = system: HMLE_sh_eGFP viability, CellTiter-Glo luminescence, 72 h; test: cytotoxicity toward control HMLE_sh_eGFP cells, dose response, counter-screen for breast cancer stem cell project, cell-based, CellTiter-Glo luminescence, 72 h, dry powder, set 6 (AID 504666)
In short: (§1)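 System: HMLE_sh_eGFP cell line. Controls: DMSO-only neutral and puromycin positive controls on every plate. Times: compound exposure about 70-74 h at 37 °C, 5% CO2. Technique: CellTiter-Glo luminescence, reagent used at 1:3 dilution in PBS. Buffer or medium: serum-free culture medium for cell plating and exposure.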

[2] = as above; conditions: HMLE_sh_eGFP viability, CellTiter-Glo luminescence, 72 h
In short: as §1

Compound	AC50 [1]	also measured
Cc1csc(NC(=O)c2ccoc2COc2ccccc2)n1	20.5 µM	–
CC(C)Cc1ccc(/C=C/C(=O)NC2=NCCS2)cc1	1.07 µM	–
Cc1csc(NC(=O)c2ccc(COc3cc(Cl)ccc3Cl)o2)n1	0.063 µM	–
Cc1csc(NC(=O)c2ccc(COC3CCCCC3)o2)n1	18.5 µM	–
COc1ccc(OCc2ccc(C(=O)Nc3nc(C)cs3)o2)c(F)c1	14.2 µM	–
Cc1csc(NC(=O)c2ccc(COc3cccc(Cl)c3)o2)n1	9.15 µM	–
Cc1csc(NC(=O)c2ccc(COc3cccc(S(C)(=O)=O)c3)o2)n1	–	activity change, negative = toxicity ([2]; at 19.5 µM (top of the series)): -5.74% (inactive)
Cc1csc(NC(=O)c2ccc(COc3ccccc3)o2)n1	21.1 µM	–
CC(C)c1ccc(/C=C/C(=O)Nc2nc(C(F)(F)F)cs2)cc1	8.98 µM	–
COc1ccc(Cl)c(OCc2ccc(C(=O)Nc3nc(C)cs3)o2)c1	0.166 µM	–
CCOc1cccc(OCc2ccc(C(=O)Nc3nc(C)cs3)o2)c1	4.16 µM	–
CC(C)c1ccc(/C=C/C(=O)N(C)C2=NCCS2)cc1	–	activity change, negative = toxicity ([2]; at 19.5 µM (top of the series)): -2.24% (inactive)
CC(C)c1ccc(C2CC2C(=O)NC2=NCCS2)cc1 (stereo not drawn)	23.9 µM	–
Cc1coc(NC(=O)/C=C/c2ccc(C(C)C)cc2)n1	–	activity change, negative = toxicity ([2]; at 19.5 µM (top of the series)): -9.8% (inactive)
C/C(=C\C(=O)NC1=NCCS1)c1ccc(C)cc1	–	activity change, negative = toxicity ([2]; at 19.5 µM (top of the series)): -6.97% (inactive)
Cc1coc(NC(=O)c2ccc(COc3ccccc3)o2)n1	–	activity change, negative = toxicity ([2]; at 19.5 µM (top of the series)): -6.36% (inactive)
O=C(Nc1nc2c(Cl)cccc2s1)c1ccc(COc2ccccc2)o1	31.3 µM	–
Cc1csc(NC(=O)c2ccc(COCc3ccccc3)o2)n1	10.5 µM	–
Cc1csc(NC(=O)c2ccc(CS(=O)(=O)c3ccccc3)o2)n1	–	activity change, negative = toxicity ([2]; at 19.5 µM (top of the series)): 1.03% (inactive)
COc1cccc(OCc2ccc(C(=O)Nc3nc(C)cs3)o2)c1	1.65 µM	–
O=C(Nc1nncs1)c1ccc(COc2ccccc2)o1	–	activity change, negative = toxicity ([2]; at 19.5 µM (top of the series)): 8.89% (inactive)
CC(C)c1ccc(/C=C/C(=O)Nc2cncs2)cc1	9.59 µM	–
O=C(Nc1nc(C(F)(F)F)cs1)c1ccc(COc2ccccc2)o1	19.3 µM	–
Cc1csc(NC(=O)c2ccc(COC(C)C)o2)n1	–	activity change, negative = toxicity ([2]; at 19.5 µM (top of the series)): 7.01% (inactive)

Compound	AC50 [1]	also measured
Cc1ccc(OCc2ccc(C(=O)Nc3nc(C)cs3)o2)cc1	6.79 µM	–
CC(C)c1ccc(/C=C/C(=O)NC2=NCCS2)cc1	21.7 µM	–
Cc1csc(NC(=O)c2ccc(COc3ccccc3F)o2)n1	0.089 µM	–
Cc1cc(Br)ccc1OCC(=O)N/N=C/c1ccc[nH]1	17.7 µM	–
Cc1csc(NC(=O)c2ccc(COc3cccc(OC(F)(F)F)c3)o2)n1	0.667 µM	–
COc1ccc(OC)c2sc(NC(=O)c3ccc(COc4ccccc4)o3)nc12	–	activity change, negative = toxicity ([2]; at 30 µM (top of the series)): -8.62% (inactive)
Cc1csc(NCc2ccc(COc3ccccc3)o2)n1	20.7 µM	–
Cc1csc(NC(=O)c2cocc2COc2ccccc2)n1	–	activity change, negative = toxicity ([2]; at 30 µM (top of the series)): 8.46% (inactive)
Cc1csc(NC(=O)c2ccc(COC(C)(C)C)o2)n1	–	activity change, negative = toxicity ([2]; at 19.5 µM (top of the series)): -6.71% (inactive)
Cc1csc(NC(=O)c2ccc(CNc3ccccc3)o2)n1	2.62 µM	–
Cc1cc(C)c(OCC(=O)N/N=C/c2ccc[nH]2)c(C)c1	–	activity change, negative = toxicity ([2]; at 19.5 µM (top of the series)): -14% (inactive)
Cc1csc(NC(=O)c2ccc(COc3cccc(F)c3)o2)n1	18.6 µM	–
COc1ccc(/C=C/C(=O)NC2=NCCS2)c(OC)c1	–	activity change, negative = toxicity ([2]; at 19.5 µM (top of the series)): -4.82% (inactive)
Cc1csc(NC(=O)c2ccc(COc3cccc(Oc4ccccc4)c3)o2)n1	0.738 µM	–
N#Cc1csc(NC(=O)c2ccc(COc3ccccc3)o2)n1	23.1 µM	–
CC(C)NC(=O)c1ccc(COc2ccccc2)o1	–	activity change, negative = toxicity ([2]; at 19.5 µM (top of the series)): 0.674% (inactive)
Cc1ccc2cc(C(=O)NC3=NCCS3)n(C)c2c1	–	activity change, negative = toxicity ([2]; at 30 µM (top of the series)): -2.52% (inactive)
CCN(CC)C(=O)c1ccc(COc2ccccc2)o1	–	activity change, negative = toxicity ([2]; at 19.5 µM (top of the series)): -2.12% (inactive)
Cc1csc(NC(=O)c2coc(COc3ccccc3)c2)n1	2.78 µM	–
Cc1csc(NC(=O)c2ccc(CCc3ccccc3)o2)n1	5.68 µM	–
C/C(=C\C(=O)NC1=NCCS1)c1ccc(CC(C)C)cc1	27.4 µM	–
Cc1cccc(OCc2ccc(C(=O)Nc3nc(C)cs3)o2)c1	0.254 µM and 1.98 µM	–
COc1ccc2nc(NC(=O)c3ccc(COc4ccccc4)o3)sc2c1	2.54 µM	–
CCc1ccc(/C=C/C(=O)NC2=NCCS2)cc1	28.3 µM	–

Source: PubChem BioAssay AID504666 (Broad Institute, 2011)
